Assay results: ChEMBL document CHEMBL1155976, “Synthesis and preliminary pharmacological evaluation of imidazo[2,1-f]purine-2,4-dione derivatives” (Eur J Med Chem, 2009)
Each block holds one molecule with its values, some of them ahead of it. Activity calls are given as the source filed them. The calls are words filed in the database; no cut-off is given here.

Experiments:
[1] = target: 5-hydroxytryptamine receptor 2A (Rattus norvegicus, UniProt P14842); assay: Displacement of [3H]ketanserin from 5HT2A receptor in rat cerebral cortex after 20 mins by liquid scintillation counting; format: tissue-based
Chain of 5-hydroxytryptamine receptor 2A (P14842 whole entry): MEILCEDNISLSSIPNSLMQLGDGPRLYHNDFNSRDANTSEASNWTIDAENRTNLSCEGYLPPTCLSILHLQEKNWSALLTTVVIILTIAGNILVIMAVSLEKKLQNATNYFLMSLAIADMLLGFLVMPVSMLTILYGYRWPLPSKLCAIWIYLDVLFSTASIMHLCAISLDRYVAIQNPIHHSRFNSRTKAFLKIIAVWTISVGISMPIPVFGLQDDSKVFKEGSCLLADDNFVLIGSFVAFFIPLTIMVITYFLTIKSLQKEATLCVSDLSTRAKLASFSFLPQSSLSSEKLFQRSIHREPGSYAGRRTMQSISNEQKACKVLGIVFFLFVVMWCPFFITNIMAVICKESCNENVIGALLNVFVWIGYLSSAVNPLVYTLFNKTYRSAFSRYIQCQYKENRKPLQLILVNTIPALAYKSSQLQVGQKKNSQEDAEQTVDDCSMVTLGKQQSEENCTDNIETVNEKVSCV
Method in brief: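 Rat cerebral cortex homogenised in 50 mM Tris-HCl pH 7.7, spun at 32000 × g, preincubated 10 min at 37 °C, resuspended in 50 volumes. Incubated with 0.6 nM [3H]-ketanserin and test agent (10^-10 to 10^-4 M) at 37 °C for 20 min; mianserin as displacer. GF/B filtration, scintillation counting; Ki from ≥3 experiments, 10 concentrations in triplicate.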

[2] = target: T1, 5-hydroxytryptamine receptor 1A (Rattus norvegicus, UniProt P19327); assay: Displacement of [3H]8-OH-DPAT from 5HT1A receptor in rat cerebral cortex after 15 mins by liquid scintillation counting; format: tissue-based
T1 sequence (P19327 whole entry): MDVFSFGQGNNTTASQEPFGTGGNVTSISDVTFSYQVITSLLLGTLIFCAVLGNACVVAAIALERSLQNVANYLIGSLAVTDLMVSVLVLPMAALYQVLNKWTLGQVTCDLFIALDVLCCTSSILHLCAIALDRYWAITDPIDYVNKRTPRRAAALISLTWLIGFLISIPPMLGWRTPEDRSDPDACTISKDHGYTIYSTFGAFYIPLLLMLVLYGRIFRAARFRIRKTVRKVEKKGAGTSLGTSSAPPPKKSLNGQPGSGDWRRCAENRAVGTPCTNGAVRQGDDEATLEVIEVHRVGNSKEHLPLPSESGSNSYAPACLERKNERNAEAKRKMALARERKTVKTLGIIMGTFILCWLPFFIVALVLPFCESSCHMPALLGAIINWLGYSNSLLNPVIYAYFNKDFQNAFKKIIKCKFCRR

Mus musculus [3] = assay: Agonist activity at 5HT1A receptor in Swiss albino mouse assessed as decrease in rectal temperature at 10 mg/kg, ip after 60 mins; format: functional, organism-based; parameters: dose 10 mg/kg
Method in brief: (§1)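 Male Albino Swiss mice (24–28 g), free food and water, room at 20 ± 1 °C; test agent suspended in 1% aqueous Tween 80, given ip at 10 ml/kg. Rectal temperature read with a thermometer at 30, 60, 90 and 120 min after dosing. Result expressed as Δt from basal temperature taken at the start; six to ten animals per group, each used once.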

Mus musculus [4] = assay: Agonist activity at 5HT1A receptor in Swiss albino mouse assessed as decrease in rectal temperature at 5 mg/kg, ip after 120 mins; format: functional, organism-based; parameters: dose 5 mg/kg; method in brief: as §1
Mus musculus [5] = assay: Agonist activity at 5HT1A receptor in Swiss albino mouse assessed as decrease in rectal temperature at 10 mg/kg, ip after 30 mins; format: functional, organism-based; parameters: dose 10 mg/kg; method in brief: as §1
Mus musculus [6] = assay: Agonist activity at 5HT1A receptor in Swiss albino mouse assessed as decrease in rectal temperature at 10 mg/kg, ip after 30 mins in presence of WAY 100635 administered 15 mins before drug challenge; format: functional, organism-based; parameters: dose 10 mg/kg
Method in brief: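 Male Albino Swiss mice (24–28 g). WAY 100635 (0.1 mg/kg, sc, in distilled water) given 15 min before test agent (ip, suspended in 1% Tween 80, 10 ml/kg). Rectal temperature recorded 30 and 60 min after test agent injection. Expressed as Δt versus basal temperature at the start of the experiment.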

Mus musculus [7] = assay: Agonist activity at 5HT1A receptor in Swiss albino mouse assessed as decrease in rectal temperature at 10 mg/kg, ip after 90 mins; format: functional, organism-based; parameters: dose 10 mg/kg; method in brief: as §1
Mus musculus [8] = assay: Sedative activity in Swiss albino mouse assessed as reduction on spontaneous locomotor activity at 20 mg/kg, ip administered 30 mins before test measured for 30 mins; format: ADME, organism-based; parameters: dose 20 mg/kg, route intraperitoneal; conditions: in vivo, 0.5 h
Method in brief: (§2)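 Male Albino Swiss mice (24–28 g); agent ip in 1% Tween 80, 30 min before the test. Locomotor activity counted as number of crossings during 6-min and 30-min sessions. n = 8–10 mice per group; mean ± SEM versus vehicle.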

Mus musculus [9] = assay: Anxiolytic activity in Swiss albino mouse assessed as number of punished crossings at 20 mg/kg, ip. administered 30 mins before test measured for 60s by four plate test; format: functional
Method in brief: (§3)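 Male Albino Swiss mice. Box with four metal floor plates separated by 4 mm gaps; 120 V between adjacent plates for 0.5 s delivered on crossing. Mice explored 15 s before testing. Agent (ip, 1% Tween 80) given 30 min before the test. Punished crossings counted; n = 10 mice per group, mean ± SEM.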

Mus musculus [10] = assay: Agonist activity at 5HT1A receptor in Swiss albino mouse assessed as decrease in rectal temperature at 5 mg/kg, ip after 90 mins; format: functional, organism-based; parameters: dose 5 mg/kg; method in brief: as §1
Rattus norvegicus [11] = assay: Behavioral activity in Wistar rat assessed as reduction of 8-OH-DPAT-induced lower lip retraction at 10 to 20 mg/kg, ip administered 45 mins before 8-OH-DPAT challenge; format: functional, organism-based
Mus musculus [12] = assay: Sedative activity in Swiss albino mouse assessed as reduction on spontaneous locomotor activity at 30 mg/kg, ip administered 30 mins before test measured for 30 mins; format: ADME, organism-based; parameters: dose 30 mg/kg, route intraperitoneal; conditions: in vivo, 0.5 h; method in brief: as §2
D(2) dopamine receptor = D(2) dopamine receptor (Rattus norvegicus, UniProt P61169); assay: Displacement of [3H]spiperone from dopamine D2 receptor in rat striatum membrane after 30 mins by liquid scintillation counting; format: cell membranes
Chain of D(2) dopamine receptor (P61169 whole entry): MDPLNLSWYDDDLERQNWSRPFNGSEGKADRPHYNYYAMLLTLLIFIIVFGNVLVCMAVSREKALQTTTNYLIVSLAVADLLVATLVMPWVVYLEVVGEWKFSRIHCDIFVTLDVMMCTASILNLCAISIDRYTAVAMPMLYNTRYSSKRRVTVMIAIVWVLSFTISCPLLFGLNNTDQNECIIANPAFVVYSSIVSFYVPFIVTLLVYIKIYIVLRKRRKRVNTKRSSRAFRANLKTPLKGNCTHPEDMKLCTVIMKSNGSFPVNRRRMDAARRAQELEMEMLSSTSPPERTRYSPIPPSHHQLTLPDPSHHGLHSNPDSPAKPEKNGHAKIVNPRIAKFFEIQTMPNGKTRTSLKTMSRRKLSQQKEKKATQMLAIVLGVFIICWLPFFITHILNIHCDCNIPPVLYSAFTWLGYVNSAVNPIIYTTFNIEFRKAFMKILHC
Method in brief: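 Rat striatum homogenised in 50 mM potassium phosphate pH 7.4 and spun twice at 20000 × g. Membranes (3 mg wet weight) incubated with 1 nM [3H]-spiperone and test agent in 0.5 ml for 30 min at 37 °C. Nonspecific binding with (+)butaclamol. GF/B filtration, two washes with ice-cold buffer, scintillation counting; Ki from ≥3 experiments, 10 concentrations in triplicate.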

Mus musculus [13] = assay: Agonist activity at 5HT1A receptor in ip dosed Swiss albino mouse assessed as decrease in rectal temperature; format: functional, organism-based; method in brief: as §1
Mus musculus [14] = assay: Sedative activity in Swiss albino mouse assessed as reduction on spontaneous locomotor activity at 20 mg/kg, ip administered 30 mins before test measured for 6 mins; format: ADME, organism-based; parameters: dose 20 mg/kg, route intraperitoneal; conditions: in vivo, 0.1 h; method in brief: as §2
Mus musculus [15] = assay: Agonist activity at 5HT1A receptor in Swiss albino mouse assessed as decrease in rectal temperature at 5 mg/kg, ip after 30 mins; format: functional, organism-based; parameters: dose 5 mg/kg; method in brief: as §1
Mus musculus [16] = assay: Antidepressant activity in Swiss albino mouse assessed as reduction of immobility time at 30 mg/kg, ip administered 30 mins before test by forced swimming test; format: functional; conditions: route intraperitoneal
Method in brief: (§4)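 Male Albino Swiss mice (24–28 g); agent suspended in 1% aqueous Tween 80, ip 10 ml/kg, 30 min before the test. Total immobility time scored over the last 4 min of a 6-min swim session. n = 8–10 mice per group; mean ± SEM, compared with vehicle.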

Mus musculus [17] = assay: Antidepressant activity in Swiss albino mouse assessed as reduction of immobility time at 10 mg/kg, ip administered 30 mins before test by forced swimming test; format: functional; conditions: route intraperitoneal; method in brief: as §4
Mus musculus [18] = assay: Antidepressant activity in Swiss albino mouse assessed as reduction of immobility time at 20 mg/kg, ip administered 30 mins before test by forced swimming test; format: functional; conditions: route intraperitoneal; method in brief: as §4
Mus musculus [19] = assay: Anxiolytic activity in Swiss albino mouse assessed as number of punished crossings at 10 mg/kg, ip administered 30 mins before test measured for 60s by four plate test; format: functional; conditions: route intraperitoneal; method in brief: as §3
Mus musculus [20] = assay: Sedative activity in Swiss albino mouse assessed as reduction on spontaneous locomotor activity at 30 mg/kg, ip administered 30 mins before test measured for 6 mins; format: ADME, organism-based; parameters: dose 30 mg/kg, route intraperitoneal; conditions: in vivo, 0.1 h; method in brief: as §2
Mus musculus [21] = assay: Agonist activity at 5HT1A receptor in Swiss albino mouse assessed as decrease in rectal temperature at 5 mg/kg, ip after 60 mins; format: functional, organism-based; parameters: dose 5 mg/kg; method in brief: as §1
Mus musculus [22] = species on record: Mus musculus; conditions: Swiss albino, 20 mg/kg
Mus musculus [23] = species on record: Mus musculus; conditions: Swiss albino, 20 mg/kg; remark: listed apart in the source
Mus musculus [24] = species on record: Mus musculus; conditions: Swiss albino, 20 mg/kg; remark: listed apart in the source
Mus musculus [25] = species on record: Mus musculus; conditions: Swiss albino, 20 mg/kg; remark: listed apart in the source
Mus musculus [26] = species on record: Mus musculus; conditions: Swiss albino, 20 mg/kg; remark: listed apart in the source
Mus musculus [27] = species on record: Mus musculus; conditions: Swiss albino, 20 mg/kg; remark: listed apart in the source
Mus musculus [28] = assay: Anxiolytic activity in Swiss albino mouse assessed as number of punished crossings at 30 mg/kg, ip administered 30 mins before test measured for 60s by four plate test; format: functional; conditions: route intraperitoneal; method in brief: as §3
Rattus norvegicus [29] = assay: Behavioral activity in Wistar rat assessed as reduction of 8-OH-DPAT-induced lower lip retraction at 10 to 20 mg/kg, ip administered 45 mins before 8-OH-DPAT challenge

SMILES: Cn1c(=O)c2c(nc3n2CC(C(=O)NCCN2CCN(c4cccc(Cl)c4)CC2)N3)n(C)c1=O (configuration not stated)
- Ki [2]: > 1 µM

SMILES: COc1ccccc1N1CCN(CCNC(=O)C2Cn3c(nc4c3c(=O)n(C)c(=O)n4C)N2)CC1 (configuration not stated)
- Ki [2]: > 1 µM

SMILES: COc1ccccc1N1CCN(CCN(C(=O)C2CCCCC2)c2ccccn2)CC1
- Activity (Rattus norvegicus [29]): Active

SMILES: Cn1c(=O)c2c(nc3n2CC(C(=O)NCCN2CCN(c4ccccc4)CC2)N3)n(C)c1=O (configuration not stated)
- Ki [2]: > 1 µM

SMILES: Cn1c(=O)c2c(nc3n(CCCN4CCN(c5ccccc5)CC4)c(-c4ccccc4)cn23)n(C)c1=O
- Ki [1]: 0.813 µM
- Ki (D(2) dopamine receptor): > 1 µM
- Ki [2]: 0.0965 µM

Now from value to molecule, other results behind:

- Ki [1]: 0.297 µM
SMILES: Cn1c(=O)c2c(nc3nc(NCCCN4CCN(c5ccccc5)CC4)c(Br)cn32)n(C)c1=O

- Ki [1]: > 1 µM
- Ki (D(2) dopamine receptor): > 1 µM
- Ki [2]: 0.0248 µM
- Activity (Mus musculus [13]): Dose-dependent effect
SMILES: Cn1c(=O)c2c(nc3n(CCCN4CCN(c5ccccc5)CC4)ccn23)n(C)c1=O
- deltaT (Mus musculus [3]): -0.4 °C
- deltaT (Mus musculus [4]): 0 °C
- deltaT (Mus musculus [5]): -1.2 °C
- deltaT (Mus musculus [6]): -0.3 °C
- deltaT (Mus musculus [7]): -0.4 °C
- Activity (Mus musculus [8]): 255.6
- Activity (Mus musculus [9]): 6.3
- deltaT (Mus musculus [10]): -0.2 °C
- Activity (Rattus norvegicus [11]): Active
- Activity (Mus musculus [12]): 221
- Activity (Mus musculus [14]): 146.4
- deltaT (Mus musculus [15]): -0.6 °C
- Activity (Mus musculus [16]): 88.9 s
- Activity (Mus musculus [17]): 147.5 s
- Activity (Mus musculus [18]): 87.9 s
- Activity (Mus musculus [19]): 4.7
- Activity (Mus musculus [20]): 139.2
- deltaT (Mus musculus [21]): -0.4 °C

- Ki [1]: > 1 µM
- Ki (D(2) dopamine receptor): 0.839 µM
- Ki [2]: 0.0254 µM
- Activity (Mus musculus [13]): Dose-dependent effect
SMILES: COc1ccccc1N1CCN(CCCn2ccn3c4c(=O)n(C)c(=O)n(C)c4nc23)CC1
- deltaT (Mus musculus [3]): -0.6 °C
- deltaT (Mus musculus [5]): -0.7 °C
- deltaT (Mus musculus [22]): -0.5 °C
- deltaT (Mus musculus [7]): -0.3 °C
- Activity (Mus musculus [8]): 925.8
- Activity (Mus musculus [9]): 2.5
- deltaT (Mus musculus [23]): -0.9 °C
- deltaT (Mus musculus [24]): -1 °C
- deltaT (Mus musculus [25]): -1.1 °C
- Activity (Mus musculus [12]): 567.6
- deltaT (Mus musculus [26]): -1.8 °C
- Activity (Mus musculus [14]): 353.4
- Activity (Mus musculus [16]): 101.3 s
- Activity (Mus musculus [17]): 134.2 s
- Activity (Mus musculus [18]): 104.8 s
- deltaT (Mus musculus [27]): -1.3 °C
- Activity (Mus musculus [20]): 198
- Activity (Mus musculus [28]): 2.5
